According to PMC9530613 (Redox Biology, 2022):

Assays:
SH-SY5Y cells [1] = assay: Aβ1-42 amyloid toxicity assay, CCK-8; format: cell-based, human
Outline: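 Human neuroblastoma SH-SY5Y cells in MEM-F12 (1:1) with 15% FBS, at 37 °C and 5% CO2, grown to 70% confluence. Monomer-rich Aβ1-42 (HFIP-treated, sonicated) added at 20 μM with or without varying test compound concentrations, ± I3MT3, for 24 h; scrambled Aβ peptide as control. CCK-8 added for 3 h at 37 °C, absorbance at 450 nm. One-way ANOVA with Tukey test.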

SH-SY5Y cells [2] = assay: Hydrogen peroxide cytotoxicity, SRB assay; format: cell-based, human; details: in the presence of I3MT3
Outline: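 SH-SY5Y cells (MEM-F12, 15% FBS, 37 °C, 5% CO2) exposed to 100 μM H2O2 ± test compound ± I3MT3 for 24 h at 37 °C. Fixed with 10% TCA for 1 h at 4 °C, washed, then stained 1 h at room temperature with 0.04% w/v SRB in 1% acetic acid. Washed with 1% acetic acid, dried, dye dissolved in 10 mM Tris base (pH 10.5), A510 read. One-way ANOVA with Tukey test.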

[3] = DPPH radical scavenging assay; format: biochemical; details: read-out: IC50, DPPH radical scavenging; DPPH 150 μM, 30 min, room temperature
Outline: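 Test compound at various concentrations incubated with DPPH (150 μM in 80% ethanol) for 30 min at room temperature. Radical scavenging read as absorbance at 517 nm.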

| IC50 [3] [µM] | Structure (SMILES) | effect of 3MST inhibitor on protective effect of sulfanegen against Aβ1-42 toxicity (SH-SY5Y cells [1]; Aβ1-42 20 μM + sulfanegen + I3MT3) | exacerbation of Aβ1-42 cytotoxicity, rise over Aβ1-42 alone (SH-SY5Y cells [1]; in the presence of I3MT3) [%] | exacerbation of H2O2 cytotoxicity, rise over H2O2 alone (SH-SY5Y cells [2]) [%] |
| --- | --- | --- | --- | --- |
|  | Cc1cc(=O)[nH]c(SCC(=O)c2cccc3ccccc23)n1 [I3MT3] | completely abolished | 10 | 20 |
| 141 | O=C1O[C@H]([C@@H](O)CO)C(O)=C1O [ascorbic acid] |  |  |  |
